PDI inh = inhibitors of human protein disulfide isomerase. PDI insulin aggregation turbidity, A650, 90 min. inhibition, % at 10 µM. P07237. 0.052% of 350,000 active. AID 588391;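 active = mean inhibition across replicates of 30% or more, whatever share of single replicates reach that level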
FN deposit inh = fibronectin deposition inhibition; AID 743247; inhibition, % at 12.6 µM; 0.086% of 350,000 active; AH1F fibroblasts, Alexa488-fibronectin deposition fluorescence, overnight;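 active = mean inhibition across replicates of 30% or more, regardless of how many single replicates reach that level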;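 note: positive control wells lacked labelled fibronectin entirely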
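Material: AH1F fibroblast monolayer depositing Alexa488-labelled fibronectin into matrix | Input: 10000 AH1F cells/well | Medium: DMEM plus 2% serum, read in PBS | Reagent: Alexa488-fibronectin, 24 nM final in well | Compound dosing: One dose per compound, pinned | Schedule: 1 h adhesion, overnight exposure | Measured by: Fluorescence at 485 nm excitation, 525 nm emission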
ERp5 inh = blocks human ERp5 reductase activity on insulin; inhibition, % at 9.99 µM; ERp5 insulin aggregation, absorbance 650 nm, 90 min; 0.05% of 350,000 active;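 active = mean replicate inhibition above about 25%, with every replicate also reaching it, limit read from the data, passing the limit was not always enough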
Target sequence (Q15084 whole entry, looked up): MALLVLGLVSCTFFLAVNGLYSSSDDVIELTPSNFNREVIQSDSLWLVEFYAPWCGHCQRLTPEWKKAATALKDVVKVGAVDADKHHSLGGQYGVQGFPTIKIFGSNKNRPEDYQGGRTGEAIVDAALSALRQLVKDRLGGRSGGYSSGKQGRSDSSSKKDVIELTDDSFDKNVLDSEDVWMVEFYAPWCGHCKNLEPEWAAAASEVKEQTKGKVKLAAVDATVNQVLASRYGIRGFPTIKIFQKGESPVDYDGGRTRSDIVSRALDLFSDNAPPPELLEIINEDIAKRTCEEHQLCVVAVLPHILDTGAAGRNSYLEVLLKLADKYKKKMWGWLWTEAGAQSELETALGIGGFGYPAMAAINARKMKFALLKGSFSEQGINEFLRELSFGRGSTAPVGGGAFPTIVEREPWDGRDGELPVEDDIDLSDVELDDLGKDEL
ARNT TACC3 PPI = disruptors of human ARNT/TACC3 interaction | AlphaScreen His-ARNT PAS-B/GST-TACC3 binding, luminescence; TACC3 fragment carries E629A point mutation | inhibition, % at 9.99 µM | 0.66% of 390,000 active | AID 623870;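 active = mean inhibition of replicates at least 50% and at least half of replicates each reaching 50%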;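 note: 0% = complete ARNT plus TACC3 wells and 100% = ARNT alone without TACC3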
FGF22 binding = shifts melting point of recombinant human FGF22; Q9HCT0; recombinant FGF22 thermal shift, SYPRO orange fluorescence; percent of sucrose octasulfate shift, DMSO zero; activity (Tm shift, normalised), % at 9.99 µM; 1.5% of 340,000 active; AID 651658;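 active = mean Tm shift, scaled 0 neutral to 100 positive control, at about 1.3% or above, every replicate too, limit read from the data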
MLL AF4-AF9 inh = blocks AF4 peptide binding to human AF9; P42568; AlphaScreen, biotin-AF4 peptide binding to FLAG-AF9; inhibition, % at 10 µM; 0.47% of 350,000 active; AID 651704;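 active = every replicate reaching a set inhibition limit, whatever the replicate mean, cut at about 25% in these data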;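 note: 0% = plate neutral control median and 100% = total signal loss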
Starred values were filed as active, the others as inactive. This is a sample that favours compounds with a hit; in the whole collection about 2.1% have one here.

How did COc1ccc2nc3cccc(OC)c3nc2c1 do in these assays?
PDI inh: -25.6; ERp5 inh: 3.5; ARNT TACC3 PPI: 26.6; FGF22 binding: -0.3; MLL AF4-AF9 inh: 2.4

What do the screens show for `COc1ccc(CN2CCN(CC=C(C)C)C(CCO)C2)cc1Cn1cccn1` (stereo not given)?
PDI inh: -6.8; FN deposit inh: 10.2; ERp5 inh: -3.9; FGF22 binding: 43.6*; MLL AF4-AF9 inh: 0.2

How did COc1ccc(CNC(=O)C[C@H]2CC[C@H]3[C@H](COc4ccc(NC(=O)C5CC5)cc4C(=O)N3C)O2)cc1 do in these assays?
FN deposit inh: -18.0; ERp5 inh: -2.4; ARNT TACC3 PPI: 12.3; FGF22 binding: 0.0; MLL AF4-AF9 inh: -1.7

Results for O=C(C[C@@H]1CC[C@@H]2[C@H](COC[C@H](O)CN2S(=O)(=O)c2ccccc2)O1)NCC1CCCCC1 ?
FN deposit inh: -2.2; ERp5 inh: 3.4; ARNT TACC3 PPI: 4.8; FGF22 binding: -0.4; MLL AF4-AF9 inh: 6.2

Results for O=C(N/N=C/c1ccccn1)c1cccc(NC(=O)c2ccccc2Cl)c1 ?
PDI inh: 5.6; FN deposit inh: -1.8; ERp5 inh: 0.3; ARNT TACC3 PPI: 63.1*; FGF22 binding: 0.1; MLL AF4-AF9 inh: 1.7

What do the screens show for `Cc1[nH]c2ccccc2c1/C=N/Nc1ccccc1[N+](=O)[O-]`?
PDI inh: -3.3; FN deposit inh: 18.9; ERp5 inh: -5.2; ARNT TACC3 PPI: 0.4; FGF22 binding: 1.9*; MLL AF4-AF9 inh: 50.3*

What do the screens show for `Cc1cccc(NC(=O)c2ccc(S(=O)(=O)N3CCCCC3)cc2)n1`?
PDI inh: -2.6; FN deposit inh: 38.1*; ERp5 inh: 0.5; ARNT TACC3 PPI: -4.0; FGF22 binding: 0.1; MLL AF4-AF9 inh: -384.5

What do the screens show for `COc1ccc2c3c(n(C)c2c1)[C@@H](CO)N(S(C)(=O)=O)CC31CN(C(=O)c2ccccn2)C1`?
ERp5 inh: 1.7; FGF22 binding: -0.3; MLL AF4-AF9 inh: 2.1

How did O=C(c1ccco1)N1CCN(Cc2cccc([N+](=O)[O-])c2)CC1 do in these assays?
PDI inh: 8.1; FN deposit inh: 6.6; ERp5 inh: 5.7; ARNT TACC3 PPI: -4.1; FGF22 binding: 43.7*; MLL AF4-AF9 inh: -0.2

What do the screens show for `Cc1cccc(C)c1NC(=O)c1nc(S(=O)(=O)Cc2ccccc2)ncc1Cl`?
PDI inh: 2.3; FN deposit inh: 4.1; ERp5 inh: 4.8; ARNT TACC3 PPI: -2.0; FGF22 binding: 0.4; MLL AF4-AF9 inh: -1.9

How did COc1cccc(C2c3c(oc4ccccc4c3=O)C(=O)N2Cc2ccco2)c1 (stereo not given) do in these assays?
PDI inh: -7.9; FN deposit inh: -11.1; ERp5 inh: -0.7; ARNT TACC3 PPI: 47.0*; FGF22 binding: 0.2; MLL AF4-AF9 inh: -52.8

What do the screens show for `Cc1ccc2c(c1)C1CN(C)CCC1N2S(=O)(=O)c1cccc(C(F)(F)F)c1` (stereo not given)?
PDI inh: -8.1; FN deposit inh: 10.2; ERp5 inh: -6.1; ARNT TACC3 PPI: 8.2; FGF22 binding: 0.1; MLL AF4-AF9 inh: 3.7

How did COc1ccc(C(=O)OC(C)CN2CCOCC2)cc1 (stereo not given) do in these assays?
PDI inh: 0.8; FN deposit inh: 3.1; ERp5 inh: 4.1; ARNT TACC3 PPI: 1.1; FGF22 binding: -0.5; MLL AF4-AF9 inh: -1.9

What do the screens show for `COc1ccc(NC(=O)N(C)C[C@H]2Oc3ccc(NS(=O)(=O)c4ccc(F)cc4)cc3C(=O)N([C@@H](C)CO)C[C@H]2C)cc1`?
FN deposit inh: -4.2; ERp5 inh: 2.7; ARNT TACC3 PPI: -11.9; FGF22 binding: 0.1; MLL AF4-AF9 inh: -2.3

What do the screens show for `CC(=O)Nc1cc(-c2ccc(N3CCN(C)CC3)cc2)cn2c(-c3ccc(F)c(Cl)c3)cnc12`?
PDI inh: -9.3; FN deposit inh: -7.3; ERp5 inh: 4.9; FGF22 binding: -0.2; MLL AF4-AF9 inh: 26.6*

What do the screens show for `O=C(c1cccs1)N1CCN(Cc2cccc([N+](=O)[O-])c2)CC1`?
PDI inh: -9.1; FN deposit inh: 8.5; ERp5 inh: -2.0; ARNT TACC3 PPI: -3.4; FGF22 binding: -0.1; MLL AF4-AF9 inh: 1.9

How did COc1ccc(-c2[nH]ncc2[C@@H]2C[C@H]3CN(Cc4ccccc4C)C(=O)[C@]34CCCN24)cc1 do in these assays?
PDI inh: 9.8; FN deposit inh: -6.9; ERp5 inh: 2.4; FGF22 binding: 43.5*; MLL AF4-AF9 inh: -3.9

Results for CCN(C(=O)CSc1nc2cc(Cl)ccc2c(=O)n1Cc1ccco1)C1CCS(=O)(=O)C1 (stereo not given) ?
PDI inh: -0.7; FN deposit inh: 1.1; ERp5 inh: -4.6; ARNT TACC3 PPI: 6.2; FGF22 binding: 43.7*; MLL AF4-AF9 inh: 3.6

Screens from PubChem.
